Measured values published in ChEMBL document CHEMBL3992509, “Discovery of a Highly Potent, Selective, and Metabolically Stable Inhibitor of Receptor-Interacting Protein 1 (RIP1) for the Treatment of Systemic Inflammatory Response Syndrome” (J Med Chem, 2017).
Activity calls are given as the source filed them. No cut-off for these calls is given here.

Legend:
[1] = Intrinsic clearance in human liver microsomes assessed per mg protein in presence of NADPH by LC-MS/MS analysis; format: ADME, microsome; details: read-out: CLH
[2] = Half life in mouse liver microsomes in presence of NADPH by LC-MS/MS analysis; format: ADME, microsome
[3] = Half life in human liver microsomes in presence of NADPH by LC-MS/MS analysis; format: ADME, microsome
[4] = Intrinsic clearance in mouse liver microsomes assessed per mg protein in presence of NADPH by LC-MS/MS analysis; format: ADME, microsome; details: read-out: CLH
[5] = test system: Mus musculus; experiment: Protection against TNFalpha-induced multiorgan damage in C57BL/6J mouse assessed as inhibition of TNFalpha-induced increase in IL-6 level at 6 mg/kg, ip administered as single dose 17 mins before TNFalpha injection measured 12 hrs post TNFalpha injection; format: functional, organism-based
Outline: (§1)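 C57BL/6 mice given mTNFα IV, then a single 6 mg/kg IP compound dose 17 min before TNFα. Blood taken 12 h after TNFα for mIL-6 and mIL-1β.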

[6] = target: Indoleamine 2,3-dioxygenase 1 (Homo sapiens, UniProt P14902); experiment: Inhibition of recombinant human IDO expressed in Escherichia coli assessed as reduction in kynurenine production at 200 uM using L-tryptophan as substrate after 3 hrs by methylene blue dye based assay
Outline: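 Reaction mix: 50 mM MES pH 6.5, 20 mM ascorbate, 2250 U/mL catalase, 10 μM methylene blue, 200 μM L-Trp, 100 nM recombinant IDO, 200 μM compound or DMSO. Incubated 37 °C for 3 h; kynurenine colour read at 321 nm.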

[7] = test system: Mus musculus; experiment: Protection against TNFalpha-induced multiorgan damage in C57BL/6J mouse assessed as inhibition of TNFalpha-induced increase in IL-1beta level at 6 mg/kg, ip administered as single dose 17 mins before TNFalpha injection measured 12 hrs post TNFalpha injection; format: functional, organism-based; outline: as §1
[8] = target: Receptor-interacting serine/threonine-protein kinase 3 (Homo sapiens) (UniProt Q9Y572); experiment: Inhibition of full length recombinant human N-terminal GST-tagged RIP3 expressed in baculovirus infected sf9 cells at 10 uM using MBP as substrate preincubated for 15 mins followed by MBP/ATP mixture addition measured after 90 mins by ADP-Glo kinase assay
[9] = test system: Mus musculus; experiment: Protection against TNFalpha-induced mortality in C57BL/6J mouse assessed as survival rate at 6 mg/kg, ip administered as single dose 17 mins before TNFalpha injection measured every 30 mins up to 60 hrs post TNFalpha injection (reference value: 50%); format: functional
[10] = target: T1, Receptor-interacting serine/threonine-protein kinase 1 (Homo sapiens, UniProt Q13546); experiment: Inhibition of recombinant GST-tagged RIP1 (unknown origin) after 4 hrs by ADP-Glo kinase assay
T1 sequence (Q13546 whole entry): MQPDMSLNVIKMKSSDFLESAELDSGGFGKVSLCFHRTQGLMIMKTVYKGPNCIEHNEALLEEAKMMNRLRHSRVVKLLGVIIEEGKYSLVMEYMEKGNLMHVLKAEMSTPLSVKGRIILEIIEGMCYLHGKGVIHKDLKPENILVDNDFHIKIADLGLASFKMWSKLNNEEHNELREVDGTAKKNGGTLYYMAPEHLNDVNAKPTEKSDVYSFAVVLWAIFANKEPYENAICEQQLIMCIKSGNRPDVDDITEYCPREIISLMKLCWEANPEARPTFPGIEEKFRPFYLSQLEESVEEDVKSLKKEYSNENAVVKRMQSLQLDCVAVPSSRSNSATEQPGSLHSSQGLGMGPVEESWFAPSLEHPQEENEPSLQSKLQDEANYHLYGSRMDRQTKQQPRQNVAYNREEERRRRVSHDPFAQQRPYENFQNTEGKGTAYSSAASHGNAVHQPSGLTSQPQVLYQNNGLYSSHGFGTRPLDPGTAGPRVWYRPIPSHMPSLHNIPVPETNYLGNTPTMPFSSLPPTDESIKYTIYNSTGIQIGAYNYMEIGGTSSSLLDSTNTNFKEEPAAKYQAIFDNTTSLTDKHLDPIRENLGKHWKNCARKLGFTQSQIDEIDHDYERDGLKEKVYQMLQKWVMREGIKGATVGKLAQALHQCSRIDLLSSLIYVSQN

Chain of Indoleamine 2,3-dioxygenase 1 (P14902 whole entry): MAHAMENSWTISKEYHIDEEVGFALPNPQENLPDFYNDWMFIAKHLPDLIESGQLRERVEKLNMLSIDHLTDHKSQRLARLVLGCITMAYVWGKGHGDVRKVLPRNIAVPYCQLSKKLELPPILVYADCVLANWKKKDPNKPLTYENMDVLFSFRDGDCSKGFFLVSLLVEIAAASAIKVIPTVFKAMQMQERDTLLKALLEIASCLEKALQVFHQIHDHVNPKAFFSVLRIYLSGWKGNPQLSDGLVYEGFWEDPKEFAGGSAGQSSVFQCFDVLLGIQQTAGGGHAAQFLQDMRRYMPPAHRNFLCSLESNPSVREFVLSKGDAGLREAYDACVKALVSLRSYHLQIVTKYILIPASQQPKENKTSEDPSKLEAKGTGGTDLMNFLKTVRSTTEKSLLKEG
Chain of Receptor-interacting serine/threonine-protein kinase 3 (Homo sapiens) (Q9Y572 whole entry, looked up): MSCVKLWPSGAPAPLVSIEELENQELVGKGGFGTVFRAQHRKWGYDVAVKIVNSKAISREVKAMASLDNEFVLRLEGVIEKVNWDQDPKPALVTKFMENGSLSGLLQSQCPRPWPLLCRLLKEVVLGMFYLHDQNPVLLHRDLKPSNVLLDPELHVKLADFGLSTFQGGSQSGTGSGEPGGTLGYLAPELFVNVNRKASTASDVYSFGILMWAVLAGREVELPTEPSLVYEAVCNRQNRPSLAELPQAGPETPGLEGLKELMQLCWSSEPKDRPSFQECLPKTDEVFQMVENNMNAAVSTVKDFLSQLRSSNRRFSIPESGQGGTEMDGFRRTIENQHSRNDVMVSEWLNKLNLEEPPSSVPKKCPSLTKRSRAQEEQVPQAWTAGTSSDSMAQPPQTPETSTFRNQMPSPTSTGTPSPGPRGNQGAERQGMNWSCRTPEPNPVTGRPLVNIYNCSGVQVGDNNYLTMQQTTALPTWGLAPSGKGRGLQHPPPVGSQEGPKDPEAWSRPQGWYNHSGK

SMILES	microsomal CLint [1] [µL/min/mg]	half-life [2] [min]	half-life [3] [min]	microsomal CLint [4] [µL/min/mg]	further results
CCC(C)(C)C(=O)N(O)Cc1ccc(F)c(F)c1	6.5	11.3	107	61.4	
CCC(C)(C)C(=O)NCc1ccccc1			> 200		
CCC(C)(C)C(=O)N(O)Cc1cc(F)cc(F)c1F	10.4	9.21	66.6	75.3	
CCC(C)(C)C(=O)N(O)Cc1cc(F)c(F)c(F)c1	10.5	7.89	66	87.8	
CN1C(=O)C(Cc2c[nH]c3ccccc23)NC1=S (stereo not drawn) [NECROSTATIN]					inhibition [5]: Active; inhibition (INH) [6]: Active; inhibition [7]: Active; inhibition [8]: inactive; survival at 6 mg/kg [9]: 60%; IC50 [10]: 0.76 µM
CCC(C)(C)C(=O)NC(CO)c1ccccc1 (stereo not drawn)			> 200		

Now from value to compound, other results behind:

microsomal CLint [1] [µL/min/mg]	half-life [2] [min]	half-life [3] [min]	microsomal CLint [4] [µL/min/mg]	SMILES	further results
13.1	13.9	52.9	49.9	CCC(C)(C)C(=O)N(O)Cc1ccc(F)c(F)c1F	
		> 200		CCC(C)(C)C(=O)NC(C)c1ccccc1 (stereo not drawn)	
3.9	24.1	178	28.8	CCC(C)(C)C(=O)N(O)Cc1ccc(F)cc1	
3.5	23.2	198	29.9	CCC(C)(C)C(=O)N(O)Cc1ccc(F)cc1F	
